The values that follow come from ChEMBL document CHEMBL1130274, “Fibrinogen receptor (GPIIb-IIIa) antagonists derived from 5,6-bicyclic templates. Amidinoindoles, amidinoindazoles, and amidinobenzofurans containing the N-alpha-sulfonamide carboxylic acid function as potent platelet aggregation inhibitors” (J Med Chem, 1997).

Common to all, as to format: protein-complex assay
Assay [1] has as its target Integrin alpha-IIb/beta-3 (Homo sapiens, UniProt P05106+P08514). The experiment in a line: Inhibitory activity of fibrinogen binding to purified immobilized glycoprotein (fibrinogen receptor).
Assay [2] addresses T1, Integrin alpha-V/beta-3 (Homo sapiens, UniProt P05106+P06756). The experiment in a line: Inhibition of vitronectin binding to the purified immobilized vitronectin receptor (alpha v, beta 3). The method, boiled down:
(§1)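 Solid-phase microtiter assay. Purified integrin (GPIIb-IIIa or αvβ3) was coated at 1 μg/well overnight at 4 °C in Tris pH 7.4 buffer with CaCl2, then blocked with 35 mg/mL BSA for 2–3 h. Biotinylated fibrinogen or vitronectin (20 nM final) plus compound was incubated 3 h at room temperature. Bound ligand was detected with alkaline phosphatase anti-biotin antibody and pNPP at 405 nm.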

The target of assay [3] is T1, Integrin alpha-V/beta-3. The experiment in a line: Inhibition of vitronectin binding to purified immobilized vitronectin receptor alpha v beta3. The method, boiled down: as §1

T1 sequence (P05106 27-788 limits assumed): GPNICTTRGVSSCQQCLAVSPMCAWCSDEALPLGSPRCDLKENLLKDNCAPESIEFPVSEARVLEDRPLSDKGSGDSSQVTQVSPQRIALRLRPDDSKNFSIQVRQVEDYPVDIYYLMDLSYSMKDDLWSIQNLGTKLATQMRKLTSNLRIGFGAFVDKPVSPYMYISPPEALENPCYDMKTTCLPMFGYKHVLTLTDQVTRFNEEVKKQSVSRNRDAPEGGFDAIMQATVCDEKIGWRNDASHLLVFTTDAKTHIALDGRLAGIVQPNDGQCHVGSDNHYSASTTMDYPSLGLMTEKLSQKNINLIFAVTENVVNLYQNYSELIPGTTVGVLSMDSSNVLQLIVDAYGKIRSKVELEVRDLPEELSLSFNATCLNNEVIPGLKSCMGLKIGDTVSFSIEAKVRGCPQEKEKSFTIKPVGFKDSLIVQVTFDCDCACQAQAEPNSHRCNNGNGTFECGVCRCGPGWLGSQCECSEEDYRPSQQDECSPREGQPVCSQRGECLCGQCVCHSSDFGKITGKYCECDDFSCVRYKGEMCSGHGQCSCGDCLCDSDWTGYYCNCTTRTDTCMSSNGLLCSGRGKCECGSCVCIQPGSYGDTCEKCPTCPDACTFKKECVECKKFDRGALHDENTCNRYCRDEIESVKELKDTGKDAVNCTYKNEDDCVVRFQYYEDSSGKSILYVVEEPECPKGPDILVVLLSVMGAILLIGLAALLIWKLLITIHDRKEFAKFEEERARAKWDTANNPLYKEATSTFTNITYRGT
T1 sequence (P06756 31-889 limits assumed): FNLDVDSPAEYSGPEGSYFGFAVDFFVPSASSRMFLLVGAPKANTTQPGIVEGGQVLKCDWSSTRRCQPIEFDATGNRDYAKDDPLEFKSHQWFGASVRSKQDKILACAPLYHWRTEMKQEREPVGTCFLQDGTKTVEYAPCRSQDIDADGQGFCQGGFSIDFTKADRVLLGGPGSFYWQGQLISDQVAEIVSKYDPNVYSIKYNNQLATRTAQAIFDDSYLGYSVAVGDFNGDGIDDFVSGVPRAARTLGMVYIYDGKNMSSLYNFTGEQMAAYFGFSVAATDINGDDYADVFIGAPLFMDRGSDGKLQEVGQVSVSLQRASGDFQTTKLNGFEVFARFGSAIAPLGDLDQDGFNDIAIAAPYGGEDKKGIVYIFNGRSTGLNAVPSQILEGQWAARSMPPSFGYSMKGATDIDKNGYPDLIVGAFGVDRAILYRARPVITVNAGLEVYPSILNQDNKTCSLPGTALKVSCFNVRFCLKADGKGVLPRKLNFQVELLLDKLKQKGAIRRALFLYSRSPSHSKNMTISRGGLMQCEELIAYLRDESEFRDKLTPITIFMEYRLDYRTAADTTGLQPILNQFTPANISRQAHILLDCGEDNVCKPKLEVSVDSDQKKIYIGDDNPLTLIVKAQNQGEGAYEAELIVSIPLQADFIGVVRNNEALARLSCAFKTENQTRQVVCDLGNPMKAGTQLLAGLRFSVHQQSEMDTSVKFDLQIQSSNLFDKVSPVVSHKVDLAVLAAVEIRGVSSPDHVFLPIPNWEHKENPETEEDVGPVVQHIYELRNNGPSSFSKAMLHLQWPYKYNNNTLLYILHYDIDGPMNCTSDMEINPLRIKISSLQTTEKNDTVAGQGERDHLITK
T1 sequence (P06756 891-1048 limits assumed): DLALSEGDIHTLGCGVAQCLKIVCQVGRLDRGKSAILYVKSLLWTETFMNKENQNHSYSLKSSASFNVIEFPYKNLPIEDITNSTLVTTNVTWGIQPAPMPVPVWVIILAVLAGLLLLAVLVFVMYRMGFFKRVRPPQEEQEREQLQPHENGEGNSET
Sequence of Integrin alpha-IIb/beta-3 (P05106 27-788 limits assumed): as the sequence (P05106 27-788 limits assumed) above
Sequence of Integrin alpha-IIb/beta-3 (P08514 32-887 limits assumed): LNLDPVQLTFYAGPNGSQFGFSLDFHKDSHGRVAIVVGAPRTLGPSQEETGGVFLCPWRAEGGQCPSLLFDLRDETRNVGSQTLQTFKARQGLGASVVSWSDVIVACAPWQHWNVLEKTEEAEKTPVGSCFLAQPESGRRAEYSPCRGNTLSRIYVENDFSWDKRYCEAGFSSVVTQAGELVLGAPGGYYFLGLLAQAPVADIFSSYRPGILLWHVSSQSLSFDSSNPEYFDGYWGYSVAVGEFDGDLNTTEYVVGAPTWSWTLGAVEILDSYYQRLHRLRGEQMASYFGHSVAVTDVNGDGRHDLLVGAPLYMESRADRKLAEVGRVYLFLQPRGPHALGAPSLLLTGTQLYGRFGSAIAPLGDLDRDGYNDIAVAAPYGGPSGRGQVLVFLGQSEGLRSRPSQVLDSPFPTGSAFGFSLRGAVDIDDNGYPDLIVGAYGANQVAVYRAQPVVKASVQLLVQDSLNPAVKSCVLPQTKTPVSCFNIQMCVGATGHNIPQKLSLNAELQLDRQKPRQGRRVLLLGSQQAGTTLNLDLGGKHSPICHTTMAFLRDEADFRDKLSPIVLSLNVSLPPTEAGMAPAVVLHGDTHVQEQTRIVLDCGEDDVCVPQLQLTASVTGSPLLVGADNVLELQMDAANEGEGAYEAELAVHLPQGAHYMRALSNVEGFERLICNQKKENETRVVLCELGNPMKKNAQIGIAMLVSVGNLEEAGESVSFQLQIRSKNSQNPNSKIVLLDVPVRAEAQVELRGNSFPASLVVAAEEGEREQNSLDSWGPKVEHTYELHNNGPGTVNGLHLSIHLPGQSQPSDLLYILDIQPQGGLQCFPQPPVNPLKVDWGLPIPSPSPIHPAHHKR
Sequence of Integrin alpha-IIb/beta-3 (P08514 891-1039 limits assumed): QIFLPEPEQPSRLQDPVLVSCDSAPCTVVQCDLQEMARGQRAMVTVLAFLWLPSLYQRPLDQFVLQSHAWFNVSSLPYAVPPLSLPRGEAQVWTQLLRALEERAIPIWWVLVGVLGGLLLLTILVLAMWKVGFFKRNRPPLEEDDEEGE

On to `COc1ccc(C(CC(=O)O)NC(=O)CCNC(=O)c2cc3cc(C(=N)N)ccc3o2)cc1OC` (stereo not given), for which the half-maximal inhibitory concentration (IC50) (usually the midpoint of a concentration-inhibition curve) in assay [1] is 40 nM. In other words, the double-digit nanomolar range. The same measure, in the same setting: the value for `N=C(N)c1ccc2[nH]c(C(=O)NC(CC(=O)NC(CC(=O)O)c3ccccc3)C(F)(F)F)cc2c1` (stereo not given) was 10000 nM; that for `N=C(N)c1ccc2oc(C(=O)N3CCCC(C(=O)NC(CC(=O)O)c4ccccc4)C3)cc2c1` (stereo not given) was 400 nM. On to `N=C(N)c1ccc2oc(C(=O)NCCC(=O)NC(CC(=O)O)c3cc(F)cc(F)c3)cc2c1` (stereo not given), for which the half-maximal inhibitory concentration (IC50) was over 100000 nM in assay [2] and 100 nM in assay [1]. In the case of `CN(CC(=O)NC(CC(=O)O)c1ccccc1)C(=O)c1cc2cc(C(=N)N)ccc2[nH]1` (stereo not given), in assay [1], the IC50 turned out to be 10000 nM. That is a double-digit micromolar value.

For `N=C(N)c1ccc2oc(C(=O)NCCC(=O)NC(CC(=O)O)c3cccnc3)cc2c1` (stereo not given), the values for the IC50 in assay [2] and in assay [1] were 100000 nM and 40 nM, respectively. `CN(C)c1cccc2c(S(=O)(=O)N[C@@H](CNC(=O)CCNC(=O)c3cc4cc(C(=N)N)ccc4o3)C(=O)O)cccc12`: the half-maximal inhibitory concentration (IC50) in assay [2] was over 100000 nM; in assay [1] it was 2 nM. For `CCCCS(=O)(=O)NC(CNC(=O)CCNC(=O)c1[nH]nc2cc(C(=N)N)ccc12)C(=O)O` (stereo not given) the same measures were over 100000 nM and 2 nM. In assay [1], `CC(C)(NC(=O)c1cc2cc(C(=N)N)ccc2[nH]1)C(=O)NC(CC(=O)O)c1ccccc1` (stereo not given) registered an IC50 of over 100000 nM. Consider `N=C(N)c1ccc2oc(C(=O)NCCC(=O)NC[C@H](N)C(=O)O)cc2c1`, for which the half-maximal inhibitory concentration (IC50) in assay [2] was over 100000 nM; in assay [1], 40 nM.

In assay [1], `N=C(N)c1ccc2[nH]c(C(=O)NCC(=O)NC(CC(=O)O)c3ccccc3)cc2c1` (stereo not given) registered an IC50 of 10000 nM. This counts as double-digit micromolar. With `N=C(N)c1ccc2oc(C(=O)NCCC(=O)NC(CC(=O)O)c3ccc(F)c(F)c3)cc2c1` (stereo not given), the values for the IC50 in assay [2] and in assay [1] were over 100000 nM and 200 nM, respectively.

In assay [1], `N=C(N)c1ccc2[nH]c(C(=O)Nc3cccc(C(=O)NC(CC(=O)O)c4ccccc4)c3)cc2c1` (stereo not given) registered an IC50 of 50000 nM. Turning to `CCCCS(=O)(=O)N[C@@H](CNC(=O)CCNC(=O)c1cc2cc(C(=N)N)ccc2o1)C(=O)O`, the results for the 50% inhibitory concentration (IC50) in assay [2] and in assay [1] were over 100000 nM and 2 nM, respectively. For `CC(CC(=O)NC(CC(=O)O)c1ccccc1)NC(=O)c1cc2cc(C(=N)N)ccc2[nH]1` (stereo not given) the same measures were 125000 nM and 2500 nM. Turning to `N=C(N)c1ccc2oc(C(=O)NCCC(=O)NC[C@H](NS(=O)(=O)c3ccc(I)cc3)C(=O)O)cc2c1`, the values for the half-maximal inhibitory concentration (IC50) in assay [2] and in assay [1] were over 100000 nM and 2 nM, respectively. For `N=C(N)c1ccc2oc(C(=O)NCCC(=O)NC(CC(=O)O)c3cc(F)ccc3F)cc2c1` (stereo not given) the same measures were over 100000 nM and 125 nM.

Regarding `CCCCS(=O)(=O)NC(CNC(=O)CCNC(=O)c1c[nH]c2cc(C(=N)N)ccc12)C(=O)O` (stereo not given), the IC50 was over 100000 nM in assay [2] and 2 nM in assay [1]. As for `N=C(N)c1ccc2oc(C(=O)N3Cc4ccccc4CC3C(=O)NC(CC(=O)O)c3ccccc3)cc2c1` (stereo not given), in assay [1], the half-maximal inhibitory concentration (IC50) turned out to be 500 nM. For `C#CC(CC(=O)O)NC(=O)CCNC(=O)c1cc2cc(C(=N)N)ccc2o1` (stereo not given), the IC50 in assay [2] is over 100000 nM; in assay [1], 40 nM. Molecule `N=C(N)c1ccc2oc(C(=O)N3CCC[C@@H]3C(=O)NC(CC(=O)O)c3ccccc3)cc2c1` (stereo not given in full) showed a half-maximal inhibitory concentration (IC50) in assay [1] of 1000 nM. As to `N=C(N)c1ccc2oc(C(=O)NCCC(=O)NC(CC(=O)O)C(F)(F)F)cc2c1` (stereo not given), the half-inhibitory concentration (IC50) in assay [2] is over 100000 nM; in assay [1], 40 nM.

In assay [1], `N=C(N)c1ccc2[nH]c(C(=O)NCCC(=O)NC(CC(=O)O)c3ccccc3)cc2c1` (stereo not given) returned an IC50 of 1000 nM. That is a single-digit micromolar value. Regarding `CN(CCC(=O)NC(CC(=O)O)c1ccccc1)C(=O)c1cc2cc(C(=N)N)ccc2[nH]1` (stereo not given), the figures for the IC50 in assay [3] and in assay [1] were over 100000 nM and 20 nM, respectively. Regarding `N=C(N)c1ccc2oc(C(=O)NCCC(=O)NCCC(=O)O)cc2c1`, the IC50 in assay [2] is over 100000 nM; in assay [1], 20 nM. For `N=C(N)c1ccc2oc(C(=O)NCCC(=O)NC(CC(=O)O)c3ccccc3)cc2c1` (stereo not given) the same measures were 60000 nM and 150 nM.

Regarding `N=C(N)c1ccc2oc(C(=O)NCC(=O)NC(CC(=O)O)c3ccccc3)cc2c1` (stereo not given), the concentration for half-maximal inhibition (IC50) in assay [1] was determined as 300 nM.

Regarding `N=C(N)c1ccc2oc(C(=O)NCCC(=O)NC[C@H](NS(=O)(=O)c3ccccc3)C(=O)O)cc2c1`, the IC50 in assay [2] is over 100000 nM; in assay [1], 1.8 nM. On the same counts, the results for `CC(CC(=O)NC(CC(=O)O)c1ccccc1)NC(=O)c1cc2cc(C(=N)N)ccc2o1` (stereo not given) are over 100000 nM and 20 nM.

Regarding `CN(CCC(=O)NC(CC(=O)O)c1ccccc1)C(=O)c1cc2cc(C(=N)N)ccc2o1` (stereo not given), the IC50 in assay [2] is over 100000 nM; in assay [1], 150 nM. With `N=C(N)c1ccc2[nH]c(C(=O)N3CCC(C(=O)NC(CC(=O)O)c4ccccc4)CC3)cc2c1` (stereo not given), in assay [1], the 50% inhibitory concentration (IC50) turned out to be 6000 nM.
